In ChEMBL document CHEMBL4680167, “Synthesis and SARs of dopamine derivatives as potential inhibitors of influenza virus PA endonuclease” (Eur J Med Chem, 2020):
pEC50, pKd: −log10 of the molar value.

Assays:
[1] = (§1) Binding affinity to recombinant Influenza A virus (A/USA:Huston/AA/1945 H1N1)) N-terminal His6-tagged PA endonuclease assessed as dissociation constant by SPR analysis
Procedure, shortened: (§2)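 For SPR, compounds were printed in 5 repeats on a photo-cross-linker chip. The surface was primed with HBS-EP (10 mM HEPES pH 7.0, 150 mM NaCl, 3 mM EDTA, 0.005% P20), then with running buffer (PBS, 5% DMSO). PA_N at 10, 20, 40, 80 and 160 nM in running buffer was injected 600 s at 0.5 µL/s, followed by 360 s dissociation.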

Influenza A virus [2] = assay: as §1; procedure, shortened: as §2
[3] = Inhibition of recombinant Influenza A virus (A/USA:Huston/AA/1945 H1N1)) N-terminal His6-tagged PA endonuclease using 6FAM-TGGCAATATCAGCTCCACA-MGBN DNA probe as substrate by TR-FRET assay
Procedure, shortened: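 Recombinant PA_N cleavage was followed by FRET on a TaqMan-like probe: 5'-FAM, 19 nucleotides, 3'-MGBNFQ quencher, excitation 492 nm. Cleavage frees FAM fluorescence. Percentage inhibition was plotted against log compound concentration; mean ± SD of eleven independent experiments.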

Influenza A virus [4] = assay: Antiviral activity against Influenza A virus (A/WSN/1933(H1N1)) infected in dog MDCK cells assessed as reduction in virus-induced cytopathic effect incubated for 48 hrs by MTT assay; format: functional, organism-based
Procedure, shortened: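 MDCK cells (DMEM, 10% FBS, 37 °C, 5% CO2) were seeded overnight and infected with 100 TCID50 (MOI 3.5×10^-3) of A/WSN/33 for 1 h. Compounds were added at increasing concentrations and cells were cultured about 48 h in FBS-free medium with 0.6 µg/mL TPCK-trypsin. Read-out was MTT, formazan dissolved in DMSO, A570, with CPE checked by microscopy. Triplicates; EC50 is the concentration giving 50% cell protection.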

[5] = Cytotoxicity against dog MDCK cells assessed as reduction in cell viability incubated for 48 hrs by MTT assay; format: cell-based, Canis lupus familiaris
Procedure, shortened: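 Uninfected MDCK cells were seeded overnight, then exposed to increasing compound concentrations or 0.1% DMSO blank for 48 h. Viability was read by MTT; CC50 is the concentration killing 50% of cells.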

[6] = Selectivity index, ratio of CC50 for dog MDCK cells to EC50 for Influenza A virus (A/WSN/1933(H1N1)) infected in dog MDCK cells; format: toxicity, cell-based; conditions: read-out: Ratio CC50/EC50

Row | Structure (SMILES) | pKd [1] | Activity (Influenza A virus [2]) | pEC50 [3] | pEC50 (Influenza A virus [4]) | CC50 at 48 h [5] [µM] | selectivity ratio [6]
1 | O=C(Cc1ccc(O)c(O)c1)NCCc1ccc(O)c(O)c1 | 7.58 | Dose-dependent effect | 6.51 | 5.61 | > 200 | > 81.3
2 | O=C(CCc1ccc(O)c(O)c1)N1CCc2cc(O)c(O)cc2C1 |  |  |  | 4.73 | 197 | 10.6
3 | O=C(NCCc1ccc(O)c(O)c1)c1ccc(O)c(O)c1 |  |  |  | 4.99 | 154 | 15
4 | O=C(NCCc1ccc(O)c(O)c1)c1cccc(O)c1 |  |  |  | 4.88 | > 200 | > 15.3
5 | O=C(Cc1ccc(O)c(O)c1)N1CCc2cc(O)c(O)cc2C1 | 7.03 | Dose-dependent effect | 6.31 | 5.59 | 151 | 58.5
6 | O=C(NCCc1ccc(O)c(O)c1)c1cc(O)c(O)c(O)c1 |  |  |  | < 4.52 |  | 
7 | O=C(NCCc1ccc(O)c(O)c1)c1cccc(O)c1O |  |  |  | < 4.52 |  | 
8 | CCC(CC)[C@H](NC(C)=O)[C@@H]1[C@H](O)[C@@H](C(=O)O)C[C@H]1NC(=N)N [PERAMIVIR ANHYDROUS] |  |  |  | 5.28 | > 200 | > 38
9 | O=C(Cc1ccc(O)c(O)c1)OCCc1ccc(O)c(O)c1 [BLAPSIN A] |  |  |  | < 4.52 |  | 
10 | O=C1c2cc(=O)ccn2N([C@@H]2c3ccccc3SCc3c2ccc(F)c3F)[C@@H]2COCCN12 | 9.68 |  |  |  |  | 
11 | O=C(CCc1ccc(O)c(O)c1)NCCc1ccc(O)c(O)c1 |  |  | 6.07 | 5.31 | > 200 | > 64.8
12 | O=C(O[C@@H]1Cc2c(O)cc(O)cc2O[C@@H]1c1cc(O)c(O)c(O)c1)c1cc(O)c(O)c(O)c1 [EPIGALOCATECHIN GALLATE] | 6.02 |  | 5.19 | 4.54 | > 200 | > 6.9
13 | O=C(c1ccc(O)c(O)c1)N1CCc2cc(O)c(O)cc2C1 |  |  | 6.24 | 5.51 | 133 | 43
14 | O=C(NCCc1ccc(O)c(O)c1)c1ccc(O)cc1 |  |  |  | 4.90 | > 200 | > 25.2
15 | O=C(NCCc1ccc(O)c(O)c1)c1ccccc1O |  |  |  | < 4.52 |  | 
16 | Oc1ccc(CCNC(=S)Cc2ccc(O)c(O)c2)cc1O |  |  | 5.89 | 5.15 | > 200 | > 45.7
